Only some compounds are listed: those with a hit (about 5.3% of all), similar ones and a draw of the others.
CSC inhib: cancer stem cell inhibition; inhibition, % at 7.5 µM; cancer stem cell-like cells viability, luminescence; AID 2717; hit rate 1.1% among 300,000; in the data active = inhibition above about 75%; inconclusive = no clear call, values can overlap the other calls; tested in HMLE shEcad cells
Calb FLC: affects C. albicans growth with fluconazole; growth inhibition, % (test concentration not listed); C. albicans CaCi-2 (fluconazole-resistant clinical isolate) + fluconazole, Alamar Blue growth, 48 h; hit rate 0.57% among 300,000; AID 1979;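 active = growth inhibition above about 58% in most replicates, limit read from the data, passing the limit was not always enough; inconclusive = exactly half the replicates above a set limit; inactive = most replicates below a set limit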;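 note: all wells also contain fluconazole at 8 µg/ml as a sub-toxic cotreatment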
Mdm2-MdmX inh: inhibitors of human Mdm2/MdmX interaction. hit rate 3% among 330,000. O15151+Q00987. SaOS-2 split-luciferase Mdm2/MdmX complementation, luminescence. inhibition, % at 8 µM;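 active = inhibition of at least 50% at 8 µM in the primary screen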
Target sequence (O15151 whole entry, looked up): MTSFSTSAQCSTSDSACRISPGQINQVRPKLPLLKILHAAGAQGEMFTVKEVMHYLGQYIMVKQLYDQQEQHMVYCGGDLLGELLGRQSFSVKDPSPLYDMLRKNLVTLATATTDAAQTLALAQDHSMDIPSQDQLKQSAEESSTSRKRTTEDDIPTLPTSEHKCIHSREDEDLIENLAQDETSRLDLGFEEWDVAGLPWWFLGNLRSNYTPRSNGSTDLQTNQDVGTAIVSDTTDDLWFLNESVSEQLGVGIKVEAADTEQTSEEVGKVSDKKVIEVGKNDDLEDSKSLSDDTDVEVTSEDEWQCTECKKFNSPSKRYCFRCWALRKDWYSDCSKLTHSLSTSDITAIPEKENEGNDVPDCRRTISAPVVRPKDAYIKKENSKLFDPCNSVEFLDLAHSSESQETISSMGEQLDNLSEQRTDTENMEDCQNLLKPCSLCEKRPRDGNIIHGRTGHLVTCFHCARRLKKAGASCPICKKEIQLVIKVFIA
Target sequence (Q00987 whole entry, looked up): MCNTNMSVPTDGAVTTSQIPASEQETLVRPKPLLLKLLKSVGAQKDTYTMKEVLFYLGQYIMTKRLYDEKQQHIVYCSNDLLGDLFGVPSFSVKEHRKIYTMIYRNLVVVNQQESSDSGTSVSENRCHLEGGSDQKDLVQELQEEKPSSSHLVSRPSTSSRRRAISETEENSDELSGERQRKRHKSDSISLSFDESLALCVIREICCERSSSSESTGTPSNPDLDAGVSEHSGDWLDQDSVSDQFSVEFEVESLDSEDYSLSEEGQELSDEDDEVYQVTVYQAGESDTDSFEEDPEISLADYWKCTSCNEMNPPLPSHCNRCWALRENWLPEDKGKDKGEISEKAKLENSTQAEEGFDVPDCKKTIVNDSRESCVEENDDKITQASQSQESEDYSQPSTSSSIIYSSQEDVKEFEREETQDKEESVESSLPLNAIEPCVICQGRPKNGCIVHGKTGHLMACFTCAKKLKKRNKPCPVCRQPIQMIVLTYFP
Beta apoptosis: beta cell apoptosis inhibition; INS-1E cytokine-induced death, ATP luminescence, 48 h; percent of positive-control rescue, neutral wells zero; protection from apoptosis, % (test concentration not listed); hit rate 0.8% among 300,000; AID 435005;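 active = Every replicate reaches about 75%, or at least half do and their mean reaches it too, limit read from the data; inconclusive = At least half of replicates reach the limit but their mean does not; inactive = Under half of replicates reach the limit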;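 note: higher means more ATP so stronger rescue from cytokine killing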
NLRP3 yeast inh: inhibitors of NALP3 inflammasome in yeast; Yeast reconstituted NLRP3/ASC/caspase-1, beta-gal luminescence, 24 h; inhibition, % at 10 µM; hit rate 0.39% among 330,000; AID 2825;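 active = inhibition of 50% or more; inactive = inhibition below 50%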
T cruzi inh: blocks replication of Trypanosoma cruzi. T. cruzi beta-gal in NIH3T3, luminescence, 90 h. inhibition, % (no concentration beside the values). hit rate 1.4% among 300,000;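 active = mean inhibition across valid replicates above about 55%, limit read from the data; inconclusive = mean below that limit but half or more replicates reach it; inactive = mean below it, under half of replicates reach it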;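 note: signal also drops with host cell toxicity which is not excluded here; higher percent means less beta-gal luminescence so fewer parasites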
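System: Mouse NIH/3T3 fibroblasts infected with β-gal-expressing T. cruzi Tulahuen C4 | Quantity: NIH/3T3 cells, 5,000 per well | Reagent: 5000 reporter trypomastigotes per well | Dosing: Compound pinned at 50 nL/well, DMSO | Schedule: 3 h host attachment, then at least 90 h co-culture | Detection: GalScreen luminescence, 60 min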
Of the large screens only hits and unclear results are named; the others gave an inactive call.

CN(C)c1ccc(-c2nn3c(-c4cccnc4)nnc3s2)cc1	none
COC(=O)N/N=C/c1cc(N=Nc2ccccc2)ccc1O	none
N#Cc1ccc(CSC2=NCCN2)cc1	none
NC(=S)n1[nH]c(-c2ccccc2)c(N=Nc2ccccc2C(=O)N2CCOCC2)c1=O	Calb FLC 100
Cc1ccc(-c2nc(Nc3cccc(O)c3)c3ccccc3n2)cc1	CSC inhib 112
CCc1ccccc1NC(=O)CC1S/C(=N\c2nccs2)N(CC)C1=O (configuration not stated)	none
C[C@]12C=CC(=O)C=C1CC[C@@H]1[C@@H]2[C@@H](O)C[C@@]2(C)[C@H]1CC[C@]2(O)C(=O)COC(=O)CCC(=O)O	none (no result: Calb FLC)
Cc1cc(C)c2cc(CN(CCN3CCCC3)C(=O)Nc3ccc(F)cc3)c(=O)[nH]c2c1	none
N#Cc1nc(-c2cccc3ccccc23)oc1NCC1CCCO1 (configuration not stated)	none
COc1cccc(-c2nnc(NC(=O)c3ccc4ncsc4c3)o2)c1	Calb FLC 107
Cc1cccc(C)c1N/C=C/c1onc(C)c1[N+](=O)[O-]	none
COc1cc(CCCN2CCNC[C@@H]2c2ccccc2)cc(OC)c1OC	none (no result: Calb FLC, T cruzi inh)
CC(C)c1ccccc1OCC(O)CN1CCN(S(=O)(=O)c2ccc([N+](=O)[O-])cc2)CC1 (configuration not stated)	T cruzi inh 55
Cc1sc(-c2c(C#N)c(N)nc3c2CCCCCC3)cc1[N+](=O)[O-]	none
CS(=O)(=O)c1ccc(Sc2nc3ccccc3[nH]2)c([N+](=O)[O-])c1	none
O=C(NC1CCN(Cc2ccccc2)CC1)c1ccccc1	T cruzi inh 56 (no result: CSC inhib, Beta apoptosis)
Cn1c(=O)[nH]c(=O)c2c1nc(CN1CCN(c3cccc(Cl)c3)CC1)n2CCCc1ccccc1	none
Cc1ccc(-c2ccc(OC(=O)c3ccc(=O)[nH]c3)c(C)c2)cc1	CSC inhib 76
COc1ccccc1C1CCN(Cc2ccc3ccccc3c2)CC1	T cruzi inh 58.5
CCOc1cc(/C=N/O)cc(Br)c1OCc1ccc(Cl)cc1	CSC inhib 117
Cc1ccc(OCCCCCCN2CCNCC2)c(Br)c1	none
O=C(c1ccc(Sc2cccc(Cl)c2)c([N+](=O)[O-])c1)N1CCN(c2ccccn2)CC1	none
CCCc1c(C(=O)NNc2cccc(Cl)c2)cnn1-c1ccccc1	CSC inhib 80
CN(C)CCCNc1c2c(nc3cc(-c4cccc(F)c4)nn13)CCC2	T cruzi inh 68
CCCCc1sc(-c2c(C#N)c(N)nc3c2CCCCC3)cc1[N+](=O)[O-]	T cruzi inh 55
CCOC(=O)C1=C2SCCN2C(=O)C(C#N)C1(C)C (configuration not stated)	none
COc1ccc(Nc2nc(-c3ccccc3)nc3ccccc23)c(OC)c1	Calb FLC inconclusive, T cruzi inh 65
CCc1ccccc1NC(=S)NNC(=O)c1ccccc1Cl	Calb FLC 103
CCCCOc1ccccc1C1NC(=O)NC(C)=C1C(=O)OCc1ccco1 (configuration not stated)	none
O=C(C1CC(Cl)CN1S(=O)(=O)c1ccc(Cl)cc1)N1CCOCC1 (configuration not stated)	none
COc1ccc(Nc2nc(N3CCCCC3)nc3ccccc23)c(OC)c1	T cruzi inh 58
Cc1ccc(N/N=C(\Cc2nc3ccccc3[nH]2)c2ccccc2)cc1	CSC inhib 91.6 (no result: Calb FLC, Mdm2-MdmX inh, NLRP3 yeast inh, T cruzi inh)
O=C(Nc1ccccc1O)c1c(O)c2c([nH]c1=O)CCCC2	none (no result: CSC inhib)
O=C(c1cc(-c2ccc(F)cc2)on1)N1CCCc2ccccc21	none
CCOC(=O)c1c2c3c(cccc3[nH]c1=O)C(=O)c1ccccc1-2	none
O=S(=O)(Nc1ccc(N2CCOCC2)cc1)c1cc(Cl)ccc1Cl	none (no result: CSC inhib)
COc1ccccc1C(=O)NNC(=O)C12CC3CC(CC(C3)C1)C2	none
Fc1ccc(-c2[nH]ncc2CN(CC2CCC2)CC2CCCO2)c(F)c1 (configuration not stated)	none
O=C(C[n+]1cc(-c2ccc(Cl)cc2)n2c1CCC2)N1c2ccccc2Sc2ccccc21	Calb FLC 107.4
CSc1sc(C(=O)NCC2CC2)cc1S(=O)(=O)C(C)C	none
CCOc1ccc(CSC2=NCCN2)cc1Cl	T cruzi inh 56.7
Cc1cccc(CCNC(=O)C2CCN(S(=O)(=O)c3c(C)noc3C)CC2)c1	none
c1ccc(Oc2nc(-c3ccccn3)nc3ccccc23)cc1	T cruzi inh 65
CCOC(=O)c1ccccc1NC(=O)c1cccc([N+](=O)[O-])c1	Calb FLC 108
Cc1c(NC(=O)Oc2ccccc2)sc(=S)n1C	none (no result: CSC inhib, Beta apoptosis)
CC(C)C(=O)N1CCN(c2cc(N3CCN(C)CC3)c(F)cc2[N+](=O)[O-])CC1	T cruzi inh 77
CC(C)(C)c1ccc(-c2nc3[nH]c(=O)cc(NC(=O)c4ccco4)n3n2)cc1	none
Cc1ccc(NC(=O)c2ccc(=O)[nH]n2)cc1S(=O)(=O)Nc1ccccc1Cl	none (no result: Calb FLC, T cruzi inh)
CC(C)CCSc1nc(N2CCOCC2)c2c(c1C#N)CC(C)(C)OC2	T cruzi inh 67 (no result: CSC inhib)
COc1ccc(C(C#N)CCC2OCCO2)cc1OC (configuration not stated)	none (no result: Calb FLC, T cruzi inh)
CCn1cc2nc(SCC(=O)Nc3ccc(OC)c(OC)c3)n(Cc3ccc(OC)cc3)c(=O)c2n1	none
O=C(CCOc1ccccc1)N1CCN(c2ccc(O)cc2)CC1	CSC inhib 82
O=S(=O)(c1ccc(-c2csc(-c3cccnc3)n2)cc1)N1CCCCC1	T cruzi inh 66
CCc1ccc(CNC(=O)CCC(=O)N2Cc3cccc(OC)c3Oc3ncccc32)cc1	Calb FLC 84.6
Cc1nc2c(ccc3nc(NC(=O)c4ccc5c(c4)OCCO5)sc32)s1	T cruzi inh 57 (no result: CSC inhib, Beta apoptosis)
O=C(CN1CCOCC1)Nc1ccc(Br)cn1	none
O=S(=O)(N/N=C1/CC(c2ccccc2)Oc2ccccc21)c1ccc(Br)cc1 (configuration not stated)	CSC inhib 89
Cc1ccc2c(c1)[nH]c1c(N3CCN(Cc4ccccc4)CC3)ncnc12	Beta apoptosis 113
CCn1nc(C)c(CN2CCCC(CO)(Cc3cccc(Cl)c3)C2)c1C (configuration not stated)	T cruzi inh 55
C/C(=N\NC(=S)Nc1ccccc1C)c1cc2ccccc2o1	Beta apoptosis 77.8, T cruzi inh 58.6
Brc1ccc(/C=C/C=N/Nc2nc3ccccc3s2)cc1	Calb FLC 99
Cc1cccc(NC(=S)N/N=C/c2cccc(O)c2)c1C	CSC inhib 80
